Measurements: ChEMBL document CHEMBL3997779, “Rhodamine B conjugates of triterpenoic acids are cytotoxic mitocans even at nanomolar concentrations” (Eur J Med Chem, 2017)
pEC50: −log10 of the molar value. The source made the active and inactive calls.

Tests used:
[1] = test system: 518A2; assay: Cytotoxicity against human 518A2 cells after 96 hrs by SRB assay; type: functional, cell-based; conditions: 518A2, 96 h
Procedure, shortened: (§1)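 EC50 from sulforhodamine B assay after 96 h exposure. Each value is averaged from three independent experiments, each run in triplicate, with 95% confidence interval. Assay cut-off 30 µM.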

[2] = test system: A2780; assay: Cytotoxicity against human A2780 cells after 96 hrs by SRB assay; type: functional, cell-based; conditions: A2780, 96 h; procedure, shortened: as §1
[3] = test system: HT-29; assay: Cytotoxicity against human HT-29 cells after 96 hrs by SRB assay; type: functional, cell-based; conditions: HT-29, 96 h; procedure, shortened: as §1
[4] = test system: MCF7; assay: Cytotoxicity against human MCF7 cells after 96 hrs by SRB assay; type: functional, cell-based; conditions: MCF7, 96 h; procedure, shortened: as §1
[5] = test system: A549; assay: Cytotoxicity against human A549 cells after 96 hrs by SRB assay; type: functional, cell-based; conditions: A549, 96 h; procedure, shortened: as §1
[6] = test system: 8505C; assay: Cytotoxicity against human 8505C cells after 96 hrs by SRB assay; type: functional, cell-based; procedure, shortened: as §1
[7] = test system: NIH3T3; assay: Cytotoxicity against mouse NIH/3T3 cells after 96 hrs by SRB assay; type: cell-based; conditions: NIH3T3, 96 h; procedure, shortened: as §1
[8] = Selectivity factor, ratio of EC50 for mouse NIH/3T3 cells to EC50 for human A2780 cells
[9] = Drug uptake in mitochondria of human A2780 cells at 0.1 uM after 24 hrs by fluorescence and light microscopy; type: ADME
Procedure, shortened: (§2)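 Approx. 800,000 A2780 cells grown 24 h in 25 cm² flasks. Medium then replaced with compound-containing medium at 0.1 µM, or blank medium as control, for 24 h. Cells collected, centrifuged at 1200 rpm and 4 °C, and washed in PBS. Live cells stained with Hoechst 33342 (DNA) and rhodamine 123 (mitochondria), then imaged by fluorescence and light microscopy.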

[10] = test system: A2780; assay: Induction of morphological changes in human A2780 cells at 0.1 uM after 24 hrs by rhodamine 123/Hoechst 33342 staining-based fluorescence microscopic method; type: functional, cell-based; procedure, shortened: as §2
[11] = test system: A2780; assay: Induction of apoptosis in human A2780 cells at 0.1 to 0.4 uM after 24 hrs by annexin V/propidium iodide staining-based flow cytometric method relative to control; type: functional, cell-based
Procedure, shortened: (§3)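 A2780 cells treated at 0.1 µM, and at up to 0.4 µM, compared with untreated control. Stained with annexin V/propidium iodide and quantified by FACS.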

[12] = test system: A2780; assay: Induction of necrosis in human A2780 cells at 0.1 uM after 24 hrs by annexin V/propidium iodide staining-based flow cytometric method relative to control; type: functional, cell-based; procedure, shortened: as §3

Drug uptake [9] | SMILES | pEC50 [1] | pEC50 [2] | pEC50 [3] | pEC50 [4] | pEC50 [5] | pEC50 [6] | pEC50 [7] | Ratio EC50 [8] | Activity [10] | Activity [11] | Activity [12]
 | CC(=O)O[C@H]1CC[C@]2(C)[C@H]3CC[C@@H]4[C@H]5[C@H](C(C)=O)CC[C@]5(C(=O)N5CCNCC5)CC[C@@]4(C)[C@]3(C)CC[C@H]2C1(C)C | 5.57 | 5.51 | 5.62 | 5.55 | 5.41 | 5.43 | 6.15 |  |  |  | 
 | CCN(CC)c1ccc2c(-c3ccccc3C(=O)N3CCN(C(=O)[C@]45CC[C@@H](C)[C@H](C)[C@H]4C4=CC[C@@H]6[C@@]7(C)CC[C@H](OC(C)=O)C(C)(C)[C@@H]7CC[C@@]6(C)[C@]4(C)CC5)CC3)c3ccc(=[N+](CC)CC)cc-3oc2c1 | 7.33 | 7.42 | 7.08 | 7.12 | 6.85 | 7.33 | 6.86 |  |  |  | 
 | CCN(CC)c1ccc2c(-c3ccccc3C(=O)N3CCN(C(=O)[C@]45CC[C@@H](C(C)=O)[C@@H]4[C@H]4CC[C@@H]6[C@@]7(C)CC[C@H](OC(C)=O)C(C)(C)[C@@H]7CC[C@@]6(C)[C@]4(C)CC5)CC3)c3ccc(=[N+](CC)CC)cc-3oc2c1 | 7.00 | 7.44 | 7.00 | 7.15 | 6.88 | 6.84 | 6.77 |  |  |  | 
 | CCN(CC)c1ccc2c(-c3ccccc3C(=O)N3CCN(C(=O)[C@]45CCC(C)(C)C[C@H]4C4=CC[C@@H]6[C@@]7(C)CC[C@H](OC(C)=O)C(C)(C)[C@@H]7CC[C@@]6(C)[C@]4(C)CC5)CC3)c3ccc(=[N+](CC)CC)cc-3oc2c1 | 7.37 | 7.49 | 7.04 | 7.21 | 6.92 | 7.35 | 6.86 |  |  |  | 
 | C=C(C)[C@@H]1CC[C@]2(C(=O)N3CCN(C(=O)c4ccccc4-c4c5ccc(=[N+](CC)CC)cc-5oc5cc(N(CC)CC)ccc45)CC3)CC[C@]3(C)[C@H](CC[C@@H]4[C@@]5(C)CC[C@H](OC(C)=O)C(C)(C)[C@@H]5CC[C@]43C)[C@@H]12 | 7.34 | 7.30 | 6.82 | 7.09 | 6.75 | 7.21 | 6.68 |  |  |  | 
 | CC(=O)O[C@H]1CC[C@]2(C)[C@H]3CC=C4[C@@H]5CC(C)(C)CC[C@]5(C(=O)N5CCNCC5)CC[C@@]4(C)[C@]3(C)CC[C@H]2C1(C)C | 5.57 | 5.77 | 5.89 | 5.77 | 5.64 | 5.42 | 5.77 |  |  |  | 
 | CCN(CC)c1ccc2c(-c3ccccc3C(=O)O)c3ccc(=[N+](CC)CC)cc-3oc2c1 [RHODAMINE] | < 4.52 | < 4.52 | < 4.52 | < 4.52 | < 4.52 | < 4.52 | < 4.52 |  |  |  | 
 | CC(=O)[C@@H]1CC[C@]2(C(=O)O)CC[C@]3(C)[C@H](CC[C@@H]4[C@@]5(C)CC[C@H](O)C(C)(C)[C@@H]5CC[C@]43C)[C@@H]12 [PLATANIC ACID] | < 4.52 | < 4.52 | < 4.52 | < 4.52 | < 4.52 | < 4.52 |  |  |  |  | 
 | C=C(C)[C@@H]1CC[C@]2(C(=O)O)CC[C@]3(C)[C@H](CC[C@@H]4[C@@]5(C)CC[C@H](O)C(C)(C)[C@@H]5CC[C@]43C)[C@@H]12 [BETULINIC ACID] | 5.03 |  |  |  |  |  | 4.79 |  |  |  | 
 | CC1(C)CC[C@]2(C(=O)O)CC[C@]3(C)C(=CC[C@@H]4[C@@]5(C)CC[C@H](O)C(C)(C)[C@@H]5CC[C@]43C)[C@@H]2C1 [OLEANOLIC_ACID] | < 4.52 |  | < 4.52 | < 4.52 | < 4.52 | < 4.52 | < 4.52 |  |  |  | 
 | CC(=O)O[C@H]1CC[C@]2(C)[C@H]3C(=O)C=C4[C@@H]5C[C@@](C)(C(=O)N6CCNCC6)CC[C@]5(C)CC[C@@]4(C)[C@]3(C)CC[C@H]2C1(C)C | 5.03 | 5.09 | 5.35 | 5.08 | 4.98 | 5.00 | 5.06 |  |  |  | 
 | CC1(C)[C@@H](O)CC[C@]2(C)[C@H]3C(=O)C=C4[C@@H]5C[C@@](C)(C(=O)O)CC[C@]5(C)CC[C@@]4(C)[C@]3(C)CC[C@@H]12 [ENOXOLONE] | < 4.52 | < 4.52 | < 4.52 | < 4.52 | < 4.52 | < 4.52 | 4.73 |  |  |  | 
 | C=C(C)[C@@H]1CC[C@]2(C(=O)N3CCNCC3)CC[C@]3(C)[C@H](CC[C@@H]4[C@@]5(C)CC[C@H](OC(C)=O)C(C)(C)[C@@H]5CC[C@]43C)[C@@H]12 | 5.82 | 5.72 | 6.00 | 5.85 | 5.66 | 5.66 | 6.05 |  |  |  | 
 | C[C@H]1[C@H](C)CC[C@]2(C(=O)O)CC[C@]3(C)C(=CC[C@@H]4[C@@]5(C)CC[C@H](O)C(C)(C)[C@@H]5CC[C@]43C)[C@H]12 [URSOLIC ACID] | 4.83 |  |  |  |  |  | 4.73 |  |  |  | 
 | CC(=O)O[C@H]1CC[C@]2(C)[C@H]3CC=C4[C@@H]5[C@@H](C)[C@H](C)CC[C@]5(C(=O)N5CCNCC5)CC[C@@]4(C)[C@]3(C)CC[C@H]2C1(C)C | 5.59 | 5.68 | 5.72 | 5.70 | 5.49 | 5.46 | 5.68 |  |  |  | 
 | CC(=O)O[C@@H]1C[C@]2(C)[C@H]3CC=C4[C@@H]5CC(C)(C)CC[C@]5(C(=O)N5CCNCC5)CC[C@@]4(C)[C@]3(C)CC[C@H]2C(C)(C)[C@H]1OC(C)=O |  | 5.72 | 5.80 | 6.00 | 5.82 |  | 5.49 |  |  |  | 
Active | CCN(CC)c1ccc2c(-c3ccccc3C(=O)N3CCN(C(=O)[C@]45CCC(C)(C)C[C@H]4C4=CC[C@@H]6[C@@]7(C)C[C@@H](OC(C)=O)[C@H](OC(C)=O)C(C)(C)[C@@H]7CC[C@@]6(C)[C@]4(C)CC5)CC3)c3ccc(=[N+](CC)CC)cc-3oc2c1.[Cl-] | 7.96 | 8.15 | 7.24 | 7.55 | 6.73 |  | 6.48 | 50 | inactive | inactive | Active
 | CC1(C)CC[C@]2(C(=O)O)CC[C@]3(C)C(=CC[C@@H]4[C@@]5(C)C[C@@H](O)[C@H](O)C(C)(C)[C@@H]5CC[C@]43C)[C@@H]2C1 [MASLINIC ACID] | 4.86 | 4.71 | 4.54 | < 4.52 | 4.63 | 4.77 | 4.68 |  |  |  | 
